Our source for the AC50 and activity change, negative = inhibition values is PubChem BioAssay AID623981 (Broad Institute, 2012).

Structures are written as SMILES. Values joined by “and” are separate entries in the source; they are usually repeats but may differ in a detail not shown here. Equal values may be shown once. Active and inactive are the calls of the source.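 Rule for the calls: active = compounds lowering growth signal whose fitted half-effect dose is at most twice their top tested dose; inconclusive = flat fit with moderate inhibition, or poor curve fit; inactive = the rest.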

One experiment has as its system C. albicans CaCi-2 growth, Alamar Blue fluorescence, 48 h. The experiment in a line: single-agent growth inhibition of fluconazole-resistant C. albicans, dose response, CaCi-2 strain, dry powder, plate reader, set 3 (AID 623981).
Details: not given
An outline of the steps: (§1)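 Assay system: fluconazole-resistant Candida albicans strain CaCi-2; input: inoculum A600 0.00015; buffer or medium: defined RPMI 1640 with MOPS buffer, uridine, glucose, Pen/Strep; incubation: 48 h at 37 °C, humidified, plus 2 h stain; technique: Alamar Blue fluorescence; benchmarks: amphotericin 10 µM as positive control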
Turning to `CCOC(=O)N1C(=O)C2(CCCCC2)N(c2ccccc2)C1=S`, the AC50 is 697 nM.
Take `CCOC(=O)N1C(=O)C2(CCCCC2)N(c2ccc(F)cc2)C1=S`: the AC50 was 150 nM.
Same read-out and setting: with `CC1/C=C/C=C\C=C\C=C\C=C\C=C\C=C\C(O[C@H]2OC(C)C(O)C(N)C2O)CC2OC(O)(CC(O)CC(O)C(O)CCC(O)CC(O)CC(=O)OC(C)C(C)C1O)CC(O)C2C(=O)O` (stereo partly drawn) the figure was 92.3 nM.
Still for that read-out and setting: the same measure for `CCOC(=O)N1C(=O)C2(CCCCC2)N(c2ccc(Cl)cc2)C1=S`: 221 nM; for `CCOC(=O)N1C(=O)C2(CCCCC2)N(c2cccc(C)c2)C1=S`: 1260 nM.
With `CCOC(=O)N1C(=O)C2(CCCCC2)N(c2ccc(C#N)cc2)C1=S`, the AC50 was 307 nM.
On to `CCOC(=O)N1C(=O)C2(CCCCC2)N(c2ccc(C)cc2)C1=S`, for which the AC50 was 2740 nM and 3070 nM.

Test system in a further experiment: not listed separately
The experiment is described as above. Particulars: C. albicans CaCi-2 growth, Alamar Blue fluorescence, 48 h; at 3 µM (top of the series). An outline of the steps: as §1
For orientation: Resazurin is reduced to fluorescent resorufin, in cell work by metabolically active cells.
For the compound `C/C=C/[C@@H]1[C@H]2C[C@@H](C)CC[C@@H]2C(C)=C[C@H]1C(=O)c1c(O)c(-c2ccc(O)cc2)c[nH]c1=O`, the activity change, negative = inhibition is 47.9% (inactive).

As a reminder, the AC50 is the midpoint of the concentration-response curve, whichever way the signal moves.
